Reference: ChEMBL document CHEMBL3046780, “Syntheses and herbicidal activity of new triazolopyrimidine-2-sulfonamides as acetohydroxyacid synthase inhibitor” (Bioorg Med Chem, 2010)

Legend:
Polygonum humifusum [1] = test: Post-emergence herbicidal activity against Polygonum humifusum assessed as growth inhibition at 75 g ai/ha measured 15 days post compound treatment under green house conditions; format: functional; conditions: 360 h, read-out: GI
Outline: (§1)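 Compounds formulated as 100 g/L emulsifiable concentrate (DMF solvent, Tween-80 emulsifier), diluted with water, sprayed post-emergence on pot-grown weeds in clay soil (pH 6.5, 1.6% organic matter). Seeds sown 1-3 cm deep, grown at 15-30 °C. Dicots were treated at the 2-leaf stage and monocots at the 1-leaf stage. Untreated and DMF-treated controls were included. Injury was rated visually 15 days after treatment.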

Polygonum humifusum [2] = test: Post-emergence herbicidal activity against Polygonum humifusum assessed as growth inhibition at 37.5 g ai/ha measured 15 days post compound treatment under green house conditions; format: functional; conditions: 360 h, read-out: GI; outline: as §1
Galium aparine [3] = test: Post-emergence herbicidal activity against Galium aparine assessed as growth inhibition at 75 g ai/ha measured 15 days post compound treatment under green house conditions; format: functional; conditions: 360 h, read-out: GI; outline: as §1
Galium aparine [4] = test: Post-emergence herbicidal activity against Galium aparine assessed as growth inhibition at 150 g ai/ha measured 15 days post compound treatment under green house conditions; format: functional; conditions: 360 h, read-out: GI; outline: as §1
Galium aparine [5] = test: Post-emergence herbicidal activity against Galium aparine assessed as growth inhibition at 37.5 g ai/ha measured 15 days post compound treatment under green house conditions; format: functional; conditions: 360 h, read-out: GI; outline: as §1
Eclipta prostrata [6] = test: Post-emergence herbicidal activity against Eclipta prostrata assessed as growth inhibition at 150 g ai/ha measured 15 days post compound treatment under green house conditions; format: functional; conditions: 360 h, read-out: GI; outline: as §1
Amaranthus retroflexus [7] = test: Post-emergence herbicidal activity against Amaranthus retroflexus assessed as growth inhibition at 150 g ai/ha measured 15 days post compound treatment under green house conditions; format: functional; conditions: 360 h, read-out: GI; outline: as §1
Brassica juncea = test: Post-emergence herbicidal activity against Brassica juncea assessed as growth inhibition at 150 g ai/ha measured 15 days post compound treatment under green house conditions; format: functional; conditions: 360 h, read-out: GI; outline: as §1
Poa annua = test: Post-emergence herbicidal activity against Poa annua assessed as growth inhibition at 150 g ai/ha measured 15 days post compound treatment under green house conditions; format: functional; conditions: 360 h, read-out: GI; outline: as §1
Digitaria sanguinalis = test: Post-emergence herbicidal activity against Digitaria sanguinalis (hairy crabgrass) assessed as growth inhibition at 150 g ai/ha measured 15 days post compound treatment under green house conditions; format: functional; conditions: 360 h, read-out: GI; outline: as §1
Echinochloa crus-galli = test: Post-emergence herbicidal activity against Echinochloa crus-galli (barnyard grass) assessed as growth inhibition at 150 g ai/ha measured 15 days post compound treatment under green house conditions; format: functional; conditions: 360 h, read-out: GI; outline: as §1
Chenopodium album [8] = test: Post-emergence herbicidal activity against Chenopodium album assessed as growth inhibition at 37.5 g ai/ha measured 15 days post compound treatment under green house conditions; format: functional; conditions: 360 h, read-out: GI; outline: as §1
Cyperus iria [9] = test: Post-emergence herbicidal activity against Cyperus iria assessed as growth inhibition at 150 g ai/ha measured 15 days post compound treatment under green house conditions; format: functional; conditions: 360 h, read-out: GI; outline: as §1
Cyperus iria [10] = test: Post-emergence herbicidal activity against Cyperus iria assessed as growth inhibition at 75 g ai/ha measured 15 days post compound treatment under green house conditions; format: functional; conditions: 360 h, read-out: GI; outline: as §1
Cyperus iria [11] = test: Post-emergence herbicidal activity against Cyperus iria assessed as growth inhibition at 37.5 g ai/ha measured 15 days post compound treatment under green house conditions; format: functional; conditions: 360 h, read-out: GI; outline: as §1
Cerastium arvense [12] = test: Post-emergence herbicidal activity against Cerastium arvense assessed as growth inhibition at 150 g ai/ha measured 15 days post compound treatment under green house conditions; format: functional; conditions: 360 h, read-out: GI; outline: as §1
Cerastium arvense [13] = test: Post-emergence herbicidal activity against Cerastium arvense assessed as growth inhibition at 75 g ai/ha measured 15 days post compound treatment under green house conditions; format: functional; conditions: 360 h, read-out: GI; outline: as §1
Cerastium arvense [14] = test: Post-emergence herbicidal activity against Cerastium arvense assessed as growth inhibition at 37.5 g ai/ha measured 15 days post compound treatment under green house conditions; format: functional; conditions: 360 h, read-out: GI; outline: as §1
Polygonum humifusum [15] = test: Post-emergence herbicidal activity against Polygonum humifusum assessed as growth inhibition at 150 g ai/ha measured 15 days post compound treatment under green house conditions; format: functional; conditions: 360 h, read-out: GI; outline: as §1
Eclipta prostrata [16] = test: Post-emergence herbicidal activity against Eclipta prostrata assessed as growth inhibition at 75 g ai/ha measured 15 days post compound treatment under green house conditions; format: functional; conditions: 360 h, read-out: GI; outline: as §1
Eclipta prostrata [17] = test: Post-emergence herbicidal activity against Eclipta prostrata assessed as growth inhibition at 37.5 g ai/ha measured 15 days post compound treatment under green house conditions; format: functional; conditions: 360 h, read-out: GI; outline: as §1
Rumex acetosa [18] = test: Post-emergence herbicidal activity against Rumex acetosa assessed as growth inhibition at 150 g ai/ha measured 15 days post compound treatment under green house conditions; format: functional; conditions: 360 h, read-out: GI; outline: as §1
Rumex acetosa [19] = test: Post-emergence herbicidal activity against Rumex acetosa assessed as growth inhibition at 75 g ai/ha measured 15 days post compound treatment under green house conditions; format: functional; conditions: 360 h, read-out: GI; outline: as §1
Rumex acetosa [20] = test: Post-emergence herbicidal activity against Rumex acetosa assessed as growth inhibition at 37.5 g ai/ha measured 15 days post compound treatment under green house conditions; format: functional; conditions: 360 h, read-out: GI; outline: as §1
Amaranthus retroflexus [21] = test: Post-emergence herbicidal activity against Amaranthus retroflexus assessed as growth inhibition at 75 g ai/ha measured 15 days post compound treatment under green house conditions; format: functional; conditions: 360 h, read-out: GI; outline: as §1
Amaranthus retroflexus [22] = test: Post-emergence herbicidal activity against Amaranthus retroflexus assessed as growth inhibition at 37.5 g ai/ha measured 15 days post compound treatment under green house conditions; format: functional; conditions: 360 h, read-out: GI; outline: as §1
Chenopodium album [23] = test: Post-emergence herbicidal activity against Chenopodium album assessed as growth inhibition at 150 g ai/ha measured 15 days post compound treatment under green house conditions; format: functional; conditions: 360 h, read-out: GI; outline: as §1
Chenopodium album [24] = test: Post-emergence herbicidal activity against Chenopodium album assessed as growth inhibition at 75 g ai/ha measured 15 days post compound treatment under green house conditions; format: functional; conditions: 360 h, read-out: GI; outline: as §1
[25] = molecular target: T1, Acetolactate synthase, chloroplastic (Arabidopsis thaliana, UniProt P17597)
T1 sequence (P17597 whole entry): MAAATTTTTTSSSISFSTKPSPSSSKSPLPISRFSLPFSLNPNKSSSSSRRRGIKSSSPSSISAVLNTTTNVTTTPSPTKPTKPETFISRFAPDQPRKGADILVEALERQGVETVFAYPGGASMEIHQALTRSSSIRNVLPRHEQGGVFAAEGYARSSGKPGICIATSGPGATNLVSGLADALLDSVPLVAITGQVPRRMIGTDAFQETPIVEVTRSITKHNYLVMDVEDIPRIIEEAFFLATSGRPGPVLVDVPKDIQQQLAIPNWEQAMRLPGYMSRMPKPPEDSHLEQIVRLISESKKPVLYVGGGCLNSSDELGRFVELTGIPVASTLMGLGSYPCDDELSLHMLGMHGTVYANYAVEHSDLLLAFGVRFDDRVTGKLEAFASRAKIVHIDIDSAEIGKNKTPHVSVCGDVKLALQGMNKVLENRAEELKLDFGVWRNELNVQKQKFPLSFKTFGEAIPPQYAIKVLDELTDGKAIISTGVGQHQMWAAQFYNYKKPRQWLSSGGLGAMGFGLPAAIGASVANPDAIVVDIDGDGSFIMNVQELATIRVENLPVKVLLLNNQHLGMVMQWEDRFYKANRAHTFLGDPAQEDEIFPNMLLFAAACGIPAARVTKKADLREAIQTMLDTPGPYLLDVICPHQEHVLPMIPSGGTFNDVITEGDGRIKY

Q: For `COc1ccn2nc(S(=O)(=O)Nc3cccc(Cl)c3Cl)nc2n1`, which inhibition of growth at 75 g/ha (Polygonum humifusum [1]) is on record?
A: 50%

Q: What about the inhibition of growth at 37.5 g/ha (Polygonum humifusum [2]) of the same compound?
A: 50%

Q: And the inhibition of growth at 75 g/ha (Galium aparine [3])?
A: 50%

Q: What about the inhibition of growth at 150 g/ha (Galium aparine [4]) of the same compound?
A: 50%

Q: And the inhibition of growth at 37.5 g/ha (Galium aparine [5])?
A: 50%

Q: And the inhibition of growth at 150 g/ha (Eclipta prostrata [6])?
A: ≥ 50%

Q: And the inhibition of growth at 150 g/ha (Amaranthus retroflexus [7])?
A: ≥ 50%

Q: And the inhibition of growth at 150 g/ha (Brassica juncea)?
A: ≥ 80%

Q: What about the inhibition of growth at 150 g/ha (Poa annua) of the same compound?
A: < 50%

Q: And the inhibition of growth at 150 g/ha (Digitaria sanguinalis)?
A: < 50%

Q: And the inhibition of growth at 150 g/ha (Echinochloa crus-galli)?
A: < 50%

Q: What about the inhibition of growth at 37.5 g/ha (Chenopodium album [8]) of the same compound?
A: < 50%

Q: And the inhibition of growth at 150 g/ha (Cyperus iria [9])?
A: 50%

Q: What about the inhibition of growth at 75 g/ha (Cyperus iria [10]) of the same compound?
A: 50%

Q: What about the inhibition of growth at 37.5 g/ha (Cyperus iria [11]) of the same compound?
A: 50%

Q: What about the inhibition of growth at 150 g/ha (Cerastium arvense [12]) of the same compound?
A: < 50%

Q: What about the inhibition of growth at 75 g/ha (Cerastium arvense [13]) of the same compound?
A: < 50%

Q: What about the inhibition of growth at 37.5 g/ha (Cerastium arvense [14]) of the same compound?
A: < 50%

Q: What about the inhibition of growth at 150 g/ha (Polygonum humifusum [15]) of the same compound?
A: 50%

Q: And the inhibition of growth at 75 g/ha (Eclipta prostrata [16])?
A: 50%

Q: What about the inhibition of growth at 37.5 g/ha (Eclipta prostrata [17]) of the same compound?
A: 50%

Q: What about the inhibition of growth at 150 g/ha (Rumex acetosa [18]) of the same compound?
A: 50%

Q: What about the inhibition of growth at 75 g/ha (Rumex acetosa [19]) of the same compound?
A: 50%

Q: And the inhibition of growth at 37.5 g/ha (Rumex acetosa [20])?
A: 50%

Q: What about the inhibition of growth at 75 g/ha (Amaranthus retroflexus [21]) of the same compound?
A: 50%

Q: What about the inhibition of growth at 37.5 g/ha (Amaranthus retroflexus [22]) of the same compound?
A: 50%

Q: What about the inhibition of growth at 150 g/ha (Chenopodium album [23]) of the same compound?
A: < 50%

Q: And the inhibition of growth at 75 g/ha (Chenopodium album [24])?
A: < 50%

Q: What about the Ki [25] of the same compound?
A: 14.8 µM

Q: For `COC(=O)c1cccc(Cl)c1NS(=O)(=O)c1nc2nc(OC)ccn2n1`, which inhibition of growth at 75 g/ha (Polygonum humifusum [1]) is on record?
A: 50%

Q: And the inhibition of growth at 37.5 g/ha (Polygonum humifusum [2])?
A: 50%

Q: And the inhibition of growth at 75 g/ha (Galium aparine [3])?
A: ≥ 90%

Q: And the inhibition of growth at 150 g/ha (Galium aparine [4])?
A: ≥ 90%

Q: And the inhibition of growth at 37.5 g/ha (Galium aparine [5])?
A: ≥ 80%

Q: What about the inhibition of growth at 150 g/ha (Eclipta prostrata [6]) of the same compound?
A: ≥ 90%

Q: And the inhibition of growth at 150 g/ha (Amaranthus retroflexus [7])?
A: ≥ 80%

Q: What about the inhibition of growth at 150 g/ha (Brassica juncea) of the same compound?
A: ≥ 90%

Q: What about the inhibition of growth at 150 g/ha (Poa annua) of the same compound?
A: < 50%

Q: What about the inhibition of growth at 150 g/ha (Digitaria sanguinalis) of the same compound?
A: < 50%

Q: And the inhibition of growth at 150 g/ha (Echinochloa crus-galli)?
A: 50%

Q: What about the inhibition of growth at 37.5 g/ha (Chenopodium album [8]) of the same compound?
A: ≥ 80%

Q: And the inhibition of growth at 150 g/ha (Cyperus iria [9])?
A: 50%

Q: What about the inhibition of growth at 75 g/ha (Cyperus iria [10]) of the same compound?
A: 50%

Q: And the inhibition of growth at 37.5 g/ha (Cyperus iria [11])?
A: 50%

Q: And the inhibition of growth at 150 g/ha (Cerastium arvense [12])?
A: ≥ 90%

Q: And the inhibition of growth at 75 g/ha (Cerastium arvense [13])?
A: ≥ 80%

Q: And the inhibition of growth at 37.5 g/ha (Cerastium arvense [14])?
A: ≥ 80%

Q: What about the inhibition of growth at 150 g/ha (Polygonum humifusum [15]) of the same compound?
A: 50%

Q: What about the inhibition of growth at 75 g/ha (Eclipta prostrata [16]) of the same compound?
A: ≥ 80%

Q: What about the inhibition of growth at 37.5 g/ha (Eclipta prostrata [17]) of the same compound?
A: 50%

Q: And the inhibition of growth at 150 g/ha (Rumex acetosa [18])?
A: ≥ 80%

Q: What about the inhibition of growth at 75 g/ha (Rumex acetosa [19]) of the same compound?
A: ≥ 80%

Q: And the inhibition of growth at 37.5 g/ha (Rumex acetosa [20])?
A: ≥ 80%

Q: What about the inhibition of growth at 75 g/ha (Amaranthus retroflexus [21]) of the same compound?
A: ≥ 80%

Q: And the inhibition of growth at 37.5 g/ha (Amaranthus retroflexus [22])?
A: ≥ 80%

Q: What about the inhibition of growth at 150 g/ha (Chenopodium album [23]) of the same compound?
A: ≥ 90%

Q: And the inhibition of growth at 75 g/ha (Chenopodium album [24])?
A: ≥ 90%

Q: And the Ki [25]?
A: 1.61 µM
